Laboratory results published in ChEMBL document CHEMBL3822375, “Preclinical Characterization of 3β-(N-Acetyl l-cysteine methyl ester)-2aβ,3-dihydrogaliellalactone (GPA512), a Prodrug of a Direct STAT3 Inhibitor for the Treatment of Prostate Cancer” (J Med Chem, 2016).
pIC50: −log10 of the molar value. Activity calls are given as the source filed them. The calls are words filed in the database; no cut-off is given here.

Legend:
[1] = Antiproliferative activity against human DU145 cells after 72 hrs by WST-1 proliferation assay; format: functional, cell-based; details: DU-145, 72 h
Summary of the method: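 Cells in RPMI-1640 (DU145, LNCaP, LNCaP-IL6+) or HAM's F-12 (PC3) with 10% FBS. DU145 and LNCaP-IL6+ seeded at 2 000 cells/well, LNCaP and PC3 at 5 000 cells/well, adhered 24 h, then exposed to compound for 72 h. WST-1 absorbance read at 450 nm with 630 nm reference. Background subtracted; expressed as percent of untreated cells.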

Plasma [2] = assay: Half life in human plasma assessed as formation of galiellalactone at 5 uM by LC-MS/MS analysis; format: ADME, cell-free
Summary of the method: (§1)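 Plasma of each species incubated at 37 °C with compound at 5 µM initial, 1% DMSO, n=2. Simvastatin and eucatropine run as controls. Aliquots taken at 0, 5, 15, 30 and 60 min and quenched with acetonitrile containing internal standard, then analysed by LC-MS/MS.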

Plasma [3] = assay: Half life in dog plasma assessed as formation of galiellalactone at 5 uM by LC-MS/MS analysis; format: ADME, cell-free, Canis lupus familiaris; summary of the method: as §1
Plasma [4] = assay: Half life in mouse plasma assessed as formation of galiellalactone at 5 uM by LC-MS/MS analysis; format: ADME, cell-free; summary of the method: as §1
Mus musculus [5] = assay: Tmax in mouse plasma assessed as galiellalactone level at 40 mg/kg, po by LC-MS/MS analysis; format: ADME, organism-based; details: in vivo
Mus musculus [6] = assay: Apparent half life in mouse plasma assessed as galiellalactone level at 40 mg/kg, po by LC-MS/MS analysis; format: ADME, organism-based; details: in vivo
Summary of the method: (§2)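 Single dose to mice; oral, iv or ip as listed, in 5% DMSO/50 mM citrate buffer pH 4.0 (dosing solutions 0.5, 2 or 5 mg/mL). Oral dosing at 20 mL/kg. Terminal blood under barbiturate anaesthesia at eight time-points to 8 h, n=3 mice per time-point, EDTA plasma. Acetonitrile precipitation with internal standard, LC-MS/MS against plasma calibration lines. Non-compartmental analysis on mean data, trapezoidal AUC.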

Mus musculus [7] = assay: Apparent half life in mouse plasma assessed as galiellalactone level at 100 mg/kg, po by LC-MS/MS analysis; format: ADME, organism-based; details: in vivo; summary of the method: as §2
Mus musculus [8] = assay: AUC (0 to infinity) in mouse plasma assessed as galiellalactone level at 100 mg/kg, po by LC-MS/MS analysis; format: ADME, organism-based; parameters: dose 100 mg/kg, time infinity, route oral; details: in vivo; summary of the method: as §2
Mus musculus [9] = assay: Toxicity in NMRI mouse xenografted with human DU145 cells assessed as weight loss at 40 mg/kg, po administered 5 times per week for 4 weeks measured on day 26 and day 29; format: organism-based, DU-145; details: in vivo, 672 h
Summary of the method: (§3)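 Male NMRI-nude mice, 20 in total, were given 1.5 million DU145 cells subcutaneously in the flank. After 4 weeks they were split into two groups of 10. Each group was gavaged with 40 mg/kg or with vehicle (50 mM citrate buffer pH 4.0, 2% DMSO) daily, 5 times per week for 4 weeks. Body weight, behaviour, side effects and survival were monitored, and tumours were measured twice weekly by caliper.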

Mus musculus [10] = assay: Toxicity in NMRI mouse xenografted with human DU145 cells assessed as behavioral alterations at 40 mg/kg, po administered 5 times per week for 4 weeks measured on day 26 and day 29; format: organism-based, DU-145; details: in vivo, 672 h; summary of the method: as §3
DU-145 = assay: Induction of apoptosis in human DU145 cells xenografted in NMRI nude mouse assessed as increase in cleaved caspase3 level at 40 mg/kg, po administered 5 times per week for 4 weeks by immunohistochemical analysis; format: functional, organism-based
Summary of the method: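 DU145 cells (1.5 million) inoculated subcutaneously in the flank of NMRI-nude male mice. After four weeks, 10 mice per group were dosed orally by feeding needle with 40 mg/kg or vehicle (50 mM citrate buffer pH 4.0, 2% DMSO), five days a week for four weeks. Tumours were fixed in formaldehyde and stained for cleaved caspase-3. Positive cells were counted as the mean per view over five 10x views per section.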

[11] = Downregulation of MCL1 mRNA expression in human DU145 cells xenografted in NMRI nude mouse at 40 mg/kg, po administered 5 times per week for 4 weeks by qPCR analysis; format: functional, organism-based; details: DU-145
Summary of the method: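 Half of each DU145 xenograft tumour was snap frozen for mRNA. MCL1 and BCL2 measured by quantitative real-time PCR: 10 min at 95°C, then 40 cycles of 95°C 15 s and 60°C 60 s. Comparative Ct method, normalized to HMBS and SDHA.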

Mus musculus [12] = assay: Effect on STAT3 phosphorylation in NMRI mouse xenografted with human DU145 cells at 40 mg/kg, po administered 5 times per week for 4 weeks by immunohistochemical analysis; format: functional, organism-based; details: DU-145
Summary of the method: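 Tumours from the oral DU145 xenograft study were fixed in formaldehyde and sectioned. IHC used the EnVision Flex kit with anti-Ki67 and anti-pSTAT3 antibodies, imaged at 10× bright field. Ki67 scored as Ki67-positive cells over total cells.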

Mus musculus [13] = assay: Toxicity in CD1 mouse assessed as change in body weight at 40 mg/kg, administered as single dose through oral gavage measured on day 4 (reference value: 34.68 +/- 4.71 g); format: organism-based; details: in vivo
Mus musculus [14] = assay: Toxicity in CD1 mouse assessed as change in body weight at 200 mg/kg, administered as single dose through oral gavage measured on day 1 (reference value: 33.5 +/- 4.34 g); format: organism-based; details: in vivo
Mus musculus [15] = assay: Toxicity in CD1 mouse assessed as change in body weight at 400 mg/kg, administered as single dose through oral gavage measured on day 4 (reference value: 34.68 +/- 4.71 g); format: organism-based; details: in vivo
Mus musculus [16] = assay: Cmax in mouse plasma assessed as galiellalactone level at 10 mg/kg, po by LC-MS/MS analysis; format: ADME, organism-based; parameters: dose 10 mg/kg, route oral; details: in vivo; summary of the method: as §2
Mus musculus [17] = assay: Tmax in mouse plasma assessed as galiellalactone level at 10 mg/kg, po by LC-MS/MS analysis; format: ADME, organism-based; details: in vivo
Hepatocyte = assay: Prodrug conversion in mouse hepatocytes assessed as galiellalactone formation of after 2 hrs by UPLC-MS analysis; format: ADME, cell-based
Summary of the method: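 Cryopreserved mouse hepatocytes incubated with an initial 10 µM test item (DMSO stock) in Celsis InVitro HI medium, pH 7.4, 37 °C. Cell viability checked by Trypan blue. Sampled at 0 and 120 min and stopped with an equal volume of acetonitrile. Analysed by UPLC/Q-TOF-MS.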

Mus musculus [18] = assay: Toxicity in NMRI mouse xenografted with human DU145 cells assessed as mouse survival at 40 mg/kg, po administered 5 times per week for 4 weeks measured on day 26 and day 29; format: organism-based, DU-145; details: in vivo, 672 h; summary of the method: as §3
Mus musculus [19] = assay: Toxicity in CD1 mouse assessed as effect on clinical signs at 40 to 400 mg/kg, administered as single dose through oral gavage; format: organism-based; details: in vivo
Summary of the method: (§4)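 Male CD1 mice, 7 weeks old, 5 per group, given one oral gavage dose of 40, 200 or 400 mg/kg in 50 mM citrate buffer, pH 4.0, 5% DMSO, alongside a vehicle control group. Clinical signs, clinical pathology and histopathology were assessed, with the study ending on day 8.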

Mus musculus [20] = assay: Toxicity in CD1 mouse assessed as effect on clinical pathological parameters at 40 to 400 mg/kg, administered as single dose through oral gavage; format: organism-based; details: in vivo; summary of the method: as §4

SMILES: COC(=O)[C@H](CS[C@H]1C2C(=O)O[C@@H]3CC[C@H](C[C@@H]1C)[C@]23O)NC(C)=O (some centres not stated)
- pIC50 [1]: 5.32
- t1/2 (Plasma [2]): < 5 min
- t1/2 (Plasma [3]): < 5 min
- t1/2 (Plasma [4]): < 5 min
- Tmax (Mus musculus [5]): 15 min
- t1/2(app) (Mus musculus [6]): 180 min
- t1/2(app) (Mus musculus [7]): 180 min
- AUC (Mus musculus [8]): 679 µg/mL/min
- Activity (Mus musculus [9]): Non-toxic
- Activity (Mus musculus [10]): Non-toxic
- Activity (DU-145): Active
- Activity [11]: Active
- Activity (Mus musculus [12]): inactive
- Activity (Mus musculus [13]): 33.68 g
- Activity (Mus musculus [14]): 33.56 g
- Activity (Mus musculus [15]): 34.76 g
- Cmax (Mus musculus [16]): 1893 ng/mL
- Tmax (Mus musculus [17]): 15 min
- Drug metabolism (Hepatocyte): metabolite_detected
- Activity (Mus musculus [18]): Non-toxic
- Activity (Mus musculus [19]): Non-toxic
- Activity (Mus musculus [20]): Non-toxic
